ChEMBL document CHEMBL4431329, “Peripherally Selective Cannabinoid 1 Receptor (CB1R) Agonists for the Treatment of Neuropathic Pain” (J Med Chem, 2016)
Calls of active or inactive are those of the source.

How the values were obtained:
[1] = Metabolic stability in Sprague-Dawley rat liver S9 fraction assessed as compound remaining at 10 uM measured at 1 hr by LC/MS analysis; assay type: ADME, subcellular; conditions: s9, 1 h
Summary of the method: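 Compound (10 μM final, from 1 mM ethanol stock) was incubated at 37 °C in male Sprague–Dawley rat liver S9 (1 mg protein/mL). The mix held an NADPH-regenerating system (1 mM NADP, 5 mM glucose 6-phosphate, 1 U/mL G6PDH) in 50 mM KPO4 pH 7.4 with 3 mM MgCl2, preincubated 5 min. Samples at 0–120 min were methanol-extracted and analysed by LC/MS.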

Cannabinoid receptor 1 [2] = target: T1, Cannabinoid receptor 1 (Homo sapiens, UniProt P21554); assay: Agonist activity at human CB1R expressed in CHO cells by Ca2+ flux assay; assay type: functional, cell-based
T1 sequence (P21554 whole entry): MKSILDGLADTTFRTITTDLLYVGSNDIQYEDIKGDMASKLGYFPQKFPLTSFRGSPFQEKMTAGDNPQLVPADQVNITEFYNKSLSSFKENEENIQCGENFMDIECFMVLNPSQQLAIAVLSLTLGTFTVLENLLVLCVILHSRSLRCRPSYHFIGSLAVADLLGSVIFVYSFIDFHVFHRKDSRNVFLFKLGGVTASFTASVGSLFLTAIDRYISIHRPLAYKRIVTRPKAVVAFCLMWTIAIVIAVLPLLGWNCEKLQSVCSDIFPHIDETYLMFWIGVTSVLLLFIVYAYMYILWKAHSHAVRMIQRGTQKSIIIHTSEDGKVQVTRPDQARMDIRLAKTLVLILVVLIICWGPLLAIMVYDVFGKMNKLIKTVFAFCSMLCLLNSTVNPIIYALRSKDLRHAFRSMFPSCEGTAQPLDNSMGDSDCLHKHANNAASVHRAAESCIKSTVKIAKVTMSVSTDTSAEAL
Summary of the method: (§1)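 CHO cells stably co-expressing human CB1 or CB2 with Gαq16 were seeded at 40000/well and grown 24 h at 37 °C. They were loaded 1 h at 37 °C with Fluo-4 AM (2 μM final) in HBSS/20 mM HEPES/1% BSA/probenecid. Agonist was added after ~17 s baseline, and fluorescence (ex 488/em 525) was read each 1 s for 60 s. Runs were done 3–6 times; mean ± SEM.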

[3] = Metabolic stability in Sprague-Dawley rat plasma assessed as compound remaining at 10 uM measured at 1 hr by LC/MS analysis; assay type: ADME, cell-free
Summary of the method: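 Compound (10 μM final, from 1 mM ethanol stock) was incubated in male Sprague–Dawley rat plasma at 37 °C. Aliquots taken at 0, 30 and 60 min were extracted with 3 volumes methanol and centrifuged. Supernatants were analysed by LC/MS.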

Rattus norvegicus [4] = assay: Analgesic activity in naive Sprague-Dawley rat assessed as tail flick latency at 0.01 mg/kg, ip up to 48 hrs by tail-flick assay; assay type: functional, organism-based
Summary of the method: (§2)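 Naïve male Sprague–Dawley rats were dosed ip (DMSO/Cremophor EL/saline) or by gavage (DMSO in 20% condensed milk). Radiant heat was aimed 3 cm from the tail tip and latency timed by photocell. Baseline was set to ~5–7 s with a 25 s cutoff. Testing ran 1 h pre-dose and up to 48 h after. Peak effect was taken minus vehicle; n = 6–8; blinded.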

Rattus norvegicus [5] = assay: Analgesic activity in naive Sprague-Dawley rat assessed as tail flick latency at 0.1 to 10 mg/kg administered through oral gavage up to 48 hrs by tail-flick assay; assay type: functional, organism-based; summary of the method: as §2
Rattus norvegicus [6] = assay: Analgesic activity in naive Sprague-Dawley rat assessed as increase in tail flick latency at 0.3 mg/kg, ip up to 48 hrs by tail-flick assay; assay type: functional, organism-based; summary of the method: as §2
[7] = Toxicity in naive Sprague-Dawley rat assessed as motor incoordination at 0.01 mg/kg, ip after 2 to 48 hrs by rotarod test; assay type: organism-based; conditions: in vivo
Summary of the method: (§3)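 Rats were trained 72 h earlier (3 sessions, 24 h apart) to stay ≥180 s on an accelerating rotarod (4–40 rev over 5 min). Time on rod was recorded to a 3 min cutoff, 1 h pre-dose and 2, 6, 24 and 48 h after ip or oral gavage dosing. Values are peak effect minus vehicle; n = 6–8; blinded.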

[8] = Toxicity in naive Sprague-Dawley rat assessed as hypothermia at 0.01 mg/kg, ip after 2 to 48 hrs by core temperature test; assay type: organism-based; conditions: in vivo
Summary of the method: (§4)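 Naïve rats were acclimated to a restrainer (two 5-min sessions 20 min apart). Core temperature was taken before and 2, 6, 24 and 48 h after ip (DMSO/Cremophor EL/saline) or oral gavage (DMSO in 20% condensed milk) dosing. Dose-response points are mean peak effect minus vehicle; n = 6–8 rats; blinded.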

[9] = Toxicity in naive Sprague-Dawley rat assessed as immobility at 0.01 mg/kg, ip by after 2 to 48 hrs by catalepsy ring test; assay type: organism-based; conditions: in vivo
Summary of the method: (§5)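 In the ring immobility test, forepaws were placed on a 12 cm horizontal ring with hindpaws just touching the bench. Time to move off was recorded, 100 s cutoff. Testing was pre-dose and 2, 6, 24 and 48 h after ip or oral gavage dosing. Values are peak effect minus vehicle; n = 6–8; blinded.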

Cannabinoid receptor 2 [10] = target: T2, Cannabinoid receptor 2 (Homo sapiens, UniProt P34972); assay: Agonist activity at human CB2R expressed in CHO cells by Ca2+ flux assay; assay type: functional, cell-based; summary of the method: as §1
T2 sequence (P34972 whole entry): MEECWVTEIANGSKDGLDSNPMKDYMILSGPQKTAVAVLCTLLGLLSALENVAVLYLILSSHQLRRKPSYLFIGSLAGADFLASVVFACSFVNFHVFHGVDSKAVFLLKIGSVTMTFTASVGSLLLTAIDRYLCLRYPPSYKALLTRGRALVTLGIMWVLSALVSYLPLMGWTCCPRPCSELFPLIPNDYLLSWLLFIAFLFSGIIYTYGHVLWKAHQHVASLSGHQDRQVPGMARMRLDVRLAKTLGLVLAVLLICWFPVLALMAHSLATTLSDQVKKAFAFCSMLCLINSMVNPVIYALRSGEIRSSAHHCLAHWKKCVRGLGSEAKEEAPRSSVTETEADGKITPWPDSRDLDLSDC

[11] = Efflux ratio of permeability in MDCK cells expressing mdr1 at 10 uM by mass spectroscopic analysis; assay type: ADME, cell-based, Canis lupus familiaris; conditions: dog
Summary of the method: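 MDCK-mdr1 monolayers were grown 4 days on Transwell filters in DMEM/F12 with 10% FBS. Compound (10 μM) was added apically in HBSS with 25 mM D-glucose, HEPES pH 7.4, and incubated 1 h at 37 °C. Apical and basal samples were quantified by LC-MS/MS (MRM). Values are the average of 2–3 measurements.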

Rattus norvegicus [12] = assay: Antiallodynic activity in SNE-induced mechanical allodynia naive Sprague-Dawley rat model assessed as reversible […] in hindpaw ipsilateral withdrawal threshold at 0.3 mg/kg, ip preincubated for 3 hrs followed by SNE addition; assay type: functional, organism-based
Summary of the method: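 Male Sprague–Dawley rats received unilateral sciatic nerve entrapment. Testing began 8 days post-surgery at 3-day intervals, dosed ip in DMSO/Cremophor EL/saline. Hindpaw withdrawal threshold (g) was read with a digital von Frey meter, 4 readings per paw at 30 s spacing, averaged. Reads were taken 1 h before and 3, 6, 24 and 48 h after dosing; n = 8; blinded; one-way RM ANOVA.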

Cannabinoid receptor 1 [13] = target: T1, Cannabinoid receptor 1; assay: Displacement of [3H]-CP55940 from human CB1 receptor
Summary of the method: (§6)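 Radioligand displacement used [3H]-CP55940 as tracer in heterologous competition binding. Unlabeled reference ligands defined nonspecific binding. Ki was calculated by Cheng–Prusoff.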

[14] = Toxicity in naive Sprague-Dawley rat assessed as immobility at 0.1 to 10 mg/kg administered through oral gavage after 2 to 48 hrs by catalepsy ring test; assay type: organism-based; conditions: in vivo; summary of the method: as §5
Cannabinoid receptor 2 [15] = target: T2, Cannabinoid receptor 2; assay: Displacement of [3H]-CP55940 from human CB2 receptor; summary of the method: as §6
[16] = Toxicity in naive Sprague-Dawley rat assessed as motor incoordination at 0.1 to 10 mg/kg administered through oral gavage after 2 to 48 hrs by rotarod test; assay type: organism-based; conditions: in vivo; summary of the method: as §3
[17] = Toxicity in naive Sprague-Dawley rat assessed as hypothermia at 0.1 to 10 mg/kg administered through oral gavage after 2 to 48 hrs by core temperature test; assay type: organism-based; conditions: in vivo; summary of the method: as §4

Row | Compound | Stability [1] | EC50 (Cannabinoid receptor 1 [2]) | Emax (Cannabinoid receptor 1 [2]) | Stability [3] | EC50 (Cannabinoid receptor 2 [10]) | Emax (Cannabinoid receptor 2 [10]) | Ki (Cannabinoid receptor 1 [13]) | further results
1 | CCCCCn1cc(C(=O)c2cccc3ccccc23)c2cccc(F)c21 | 50% | 104 nM | 79% | 97% |  |  |  | 
2 | CCCCCCC(C)(C)c1cc(O)c2c(c1)OC(C)(C)[C@@H]1CC=C(CO)C[C@@H]21 |  |  |  |  |  |  |  | Activity (Rattus norvegicus [4]): Active; Activity (Rattus norvegicus [5]): Active; Activity (Rattus norvegicus [6]): Active; Activity [7]: Toxic; Activity [8]: Toxic; Activity [9]: Toxic
3 | C1=C(CCN2CCOCC2)c2ccccc2/C1=C/c1cccc2ccccc12 | 22.5% | 257 nM | 103% | 98.5% | 138 nM | 27% |  | Ratio [11]: 0.001; Activity (Rattus norvegicus [12]): Active
4 | O=C(O)CCCn1cc(C(=O)c2cccc3ccccc23)c2ccccc21 |  |  |  |  |  |  | > 10000 nM | 
5 | COc1ccc(/C=C2\C=C(CCN3CCOCC3)c3ccccc32)c2ccccc12 | 43% | 196 nM | 114% | 100% | 194 nM | 52% |  | Activity [14]: Non-Toxic; Ki (Cannabinoid receptor 2 [15]): 4.07 nM; Activity (Rattus norvegicus [5]): Active; Activity (Rattus norvegicus [6]): Active; Activity (Rattus norvegicus [12]): Active; Activity [16]: Non-Toxic; Activity [17]: Non-Toxic
6 | C1=C(CCN2CCOCC2)c2ccccc2/C1=C/c1ccc2c3c(cccc13)CC2 |  |  |  |  | 594 nM | 20% |  | Ratio [11]: 0.0014
7 | O=C(O)CCCCn1cc(C(=O)c2cccc3ccccc23)c2ccccc21 |  |  |  |  |  |  | > 10000 nM | 
8 | C[N+]1(CCn2cc(C(=O)c3cccc4ccccc34)c3ccccc32)CCOCC1 |  |  |  |  |  |  | > 10000 nM | 
9 | CCCCCCC1=C/C(=C\c2ccccc2)c2ccccc21 |  |  |  |  |  |  | 4410 nM | 
10 | CCCCCn1cc(C(=O)c2cccc3ccccc23)c2c(F)cccc21 | 5% |  |  | 69% |  |  |  | 
